Shown are actives, neighbours in structure and some others; about 1.2% of the full set was active somewhere.
Yeast superoxide – lowers age-related superoxide in aged yeast cells; S. cerevisiae aged cells, superoxide DHE fluorescence; active compounds read low; AID 2690; superoxide response (% of plate mean), % at 10 µM; hit rate 0.18% among 330,000;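 active means superoxide response under a set limit, about three screen SD below normal, cut at about 65% in these data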;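 further: yeast aged for seven days with compound at 30 °C before DHE staining; 100% = average MFI of all compound-treated wells on the plate with controls excluded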
procasp3 activ – activators of human procaspase-3. recombinant procaspase-3 D3A, Ac-DEVD-pNA absorbance 405 nm. activation, % at 8.5 µM. hit rate 0.11% among 330,000;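 active means activation above the mean of all tested compounds plus 3 SD, cut at about 21% in these data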;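 further: 0% = DMSO alone and 100% = DMSO wells spiked with extra 5 µM PC-3 D3A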
Target sequence (P42574 whole entry D9A/D28A/D175A): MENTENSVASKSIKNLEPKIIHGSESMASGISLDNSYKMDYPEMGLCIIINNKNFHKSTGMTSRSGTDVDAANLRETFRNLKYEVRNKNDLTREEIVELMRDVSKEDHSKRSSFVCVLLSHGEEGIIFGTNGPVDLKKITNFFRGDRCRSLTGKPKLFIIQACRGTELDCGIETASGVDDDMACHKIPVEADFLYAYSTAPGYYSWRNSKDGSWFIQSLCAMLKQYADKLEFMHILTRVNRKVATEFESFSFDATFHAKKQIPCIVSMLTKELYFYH
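Assay system – Procaspase-3 D3A mutant · Benchmarks – DMSO low control, extra-enzyme high control · Technique – 405 nm absorbance of p-nitroaniline, reads at 0 and 120 min · Doses – 8.5 µM nominal · Measure – % activation between DMSO and enzyme-spiked controls · Also added – Ac-DEVD-pNA chromogenic peptide substrate · Schedule – 1 h compound preincubation, 2 h substrate hydrolysis at 25 °C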
procasp7 counter – activates human procaspase-7, counter-screen for procaspase-3 activators. P55210. recombinant procaspase-7, Ac-DEVD-pNA absorbance 405 nm; D23A/D198A/D206A triple mutant, cannot self-cleave; scale: DMSO 0, 5 µM enzyme 100. activation, % at 8.5 µM. hit rate 0.093% among 330,000. AID 463210;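 active means percent activation above the screen-wide mean plus 3 SD, cut at about 25% in these data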
Target sequence (P55210 whole entry D23A/D198A/D206A): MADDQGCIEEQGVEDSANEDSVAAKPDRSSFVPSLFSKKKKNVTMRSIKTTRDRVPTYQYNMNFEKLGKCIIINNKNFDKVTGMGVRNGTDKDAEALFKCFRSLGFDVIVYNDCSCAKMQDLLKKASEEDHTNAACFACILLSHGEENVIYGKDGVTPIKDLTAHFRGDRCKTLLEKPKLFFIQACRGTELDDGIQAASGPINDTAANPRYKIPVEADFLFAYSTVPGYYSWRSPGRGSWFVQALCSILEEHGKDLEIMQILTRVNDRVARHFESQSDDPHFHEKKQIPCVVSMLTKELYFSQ
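buffer or medium = Zinc-free HEPES/NaCl buffer, pH 7.4 | material = Procaspase-7 triple mutant (PC-7 D3A) | input = 2 µM procaspase-7 mutant as dispensed | signal = Epi-absorbance of released pNA at 405 nm, two timepoints | timing = 1 h preincubation, 2 h reaction | replicates = singlicate compound testing | evaluation = % activation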
LANA-H2A inh – blocks KSHV LANA binding to histone H2A/H2B. inhibition, % (test concentration not listed). cell-free LANA-H2A/H2B peptide, fluorescence polarization. Q9QR71. hit rate 0.6% among 320,000; in the data active means inhibition mostly above about 10%, no sharp cut-off; inactive means mostly below about 6.7%
ARFGAP1 inhibitor – inhibits rat ARF GTPase activating protein 1. Q62848. Arfgap1-stimulated ARF1 GTP hydrolysis, GDP FP detection. inhibition, % at 16.5 µM. hit rate 0.26% among 360,000;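 active means inhibition above a per-plate limit, mean inhibition of low control wells plus 3 SD, cut at about 25% in these data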;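 further: 0% = DMSO wells with enzyme and 100% = wells lacking Arfgap1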
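Assay system: purified rat His6-Arfgap1 residues 1-136 (GAP domain); Reagent: human Δ17 ARF1 bound to GTP; Dosing: 16.5 µM single point, 1.26% DMSO; Times: GTP hydrolysis reaction 2 h at 25 °C; Signal: FP, GDP Alexa 633 tracer displaced from anti-GDP antibody, 620/688 nm; Measure: % inhibition from polarization.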
ASAP1 inh – inhibitors of human ASAP1 ArfGAP activity. Q9ULH1. ASAP1-stimulated ARF1 GTP hydrolysis, GDP FP detection. inhibition, % at 16.5 µM. hit rate 0.19% among 360,000; in the data active means inhibition above about 25%;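 further: 0% = vehicle with enzyme and substrate and 100% = no enzyme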
Superoxide pick – yeast aging superoxide inhibition, cherry pick confirmation | S. cerevisiae aging, superoxide DHE fluorescence; active compounds read low | hit rate 1% among 850 | superoxide response (% of plate), % at 10 µM | shares compounds with Yeast superoxide;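 active means superoxide signal below 65% of the plate average of sample wells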;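 further: cells aged with compound for 7 days at 30 degrees C before staining; 100% equals mean DHE fluorescence of all compound wells on the plate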
DHE fluor count – DHE fluorescence interference, counter-screen artifact. AID 435000. shares compounds with Yeast superoxide. 850 tested, under 10 active. S. cerevisiae BY4741, flow cytometry; active compounds read low. fluorescence response, % at 10 µM;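 active means fluorescence response below 15%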;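 further: percent of the mean fluorescence averaged over all compound wells on the plate; lower means stronger quenching of DHE signal or ROS scavenging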
* hit, by the source's call; x = no result given.

SMILES	Yeast superoxide	procasp3 activ	procasp7 counter	LANA-H2A inh	ARFGAP1 inhibitor	ASAP1 inh	Superoxide pick	DHE fluor count
CCCCC(=O)OCC(=O)N1N=C(c2c[nH]c3ccccc23)C(O)C1c1ccc(OC)cc1 (stereo not drawn)	102	-10	-9	-2	12	17	x	x
CC(C)(C)NC(=O)CN(CCc1ccccc1)C(=O)c1csnn1	76	-2	6	-1	-1	-11	x	x
Cn1ccnc1C(=O)C1CCCN(Cc2cn[nH]c2-c2ccc(-c3ccccc3)cc2)C1 (stereo not drawn)	99	9	5	18*	3	1	x	x
O=C(/C=C/c1ccccc1)NC(=S)NNC(=O)Cc1cccs1	50*	-8	4	-5	9	8	87	88
Cc1cccc(Nc2nc(-c3ccccc3)c(C(=O)Nc3cccnc3)s2)c1	99	-13	6	2	6	22	x	x
CSc1ccccc1C(=O)N1CCN(c2ccc(F)cc2)CC1	95	-2	-10	4	-4	-2	109	90
C=C1CCC[C@]2(C)C[C@H]3OC(=O)C(CNCCN(C)C)[C@H]3CC12 (stereo partly drawn)	95	-1	11	0	5	2	x	x
CC1=C(C(=O)N(C(C)C)C(C)C)CC(CC(=O)NCc2cccc3ccccc23)C(=O)N1Cc1ccccc1 (stereo not drawn)	x	x	x	x	9	3	x	x
Cc1[nH]nc2c1C(C(C)c1ccccc1)C(C#N)=C(N)O2 (stereo not drawn)	112	0	10	1	5	-8	x	x
COc1cccc(NC(=O)Nc2ccc3c(c2)nc(C)n3C)c1	61*	-10	-4	1	2	5	108	112
Cc1ccc(S(=O)(=O)NCC2CCN(C(=O)C(=O)c3cccs3)CC2)cc1	x	x	x	x	1	14	x	x
COCCCNC(=O)C[C@H]1C[C@@]2(C(=O)OC)C(=C[C@H](COCc3ccccc3)O[C@@H]2C)N(Cc2ccc3c(c2)OCO3)C1=O	x	x	x	x	3	-8	x	x
O=C(NC(=S)NNC(=O)c1cnccn1)c1ccc(Cl)cc1	53*	3	1	21	-3	6	111	92
FC(F)(F)c1nc2cc3nc4ccccc4[nH]c3cc2n1	56*	9	6	1	-3	5	55*	94
Cc1ccc(S(=O)(=O)N(CC(=O)Nc2ccc(C(N)=O)cc2)C(=O)N2CCN(C)CC2)cc1	65*	-3	7	3	10	2	114	99
CCc1nonc1NC(=O)c1oc2cc(Br)ccc2c1C	113	0	-3	-6	-1	3	x	x
COC1=C(N)C(=O)c2nc(C)ccc2C1=O	x	x	x	x	21	18	x	x
COc1ccc(CNC(=O)CNC(=O)c2ccc(C(C)(C)C)cc2)cc1OC	62*	-12	-8	-4	-4	8	104	89
CCCCC(O)(CCCC)C(=O)NN(C(=O)c1cccnc1Cl)c1ccccc1	92	5	8	-3	-1	-8	x	x
COCCN1Cc2cc(C(=O)OC)c3c(c2C1=O)c1cc(F)ccc1n3C(=O)c1ccccc1	x	x	x	x	-2	-1	x	x
COc1ccc(NS(=O)(=O)c2cc(C)ccc2OC)cc1OC	102	-8	1	-1	-20	-4	x	x
O=C(NCCc1ccccc1Cl)[C@@H]1CCCN1C(=O)[C@H](Cc1cccnc1)NC(=O)N1CCOCC1	x	x	x	x	-1	-4	x	x
COc1ccc(S(=O)(=O)N2CCCC(C(=O)NCCC(C)C)C2)cc1 (stereo not drawn)	112	9	4	-5	13	8	x	x
COc1cc(CO)c(Br)cc1OCC(=O)Nc1ccccc1C	64*	0	2	-4	-1	-11	105	102
COc1ccc(Nc2ncc(C(=O)O)c3ccccc23)cc1	82	0	2	-1	-3	-9	x	x
SMILES	Yeast superoxide	procasp3 activ	procasp7 counter	LANA-H2A inh	ARFGAP1 inhibitor	ASAP1 inh	Superoxide pick	DHE fluor count
COC(=O)c1cc2c(c3c4cc(C)ccc4n(S(=O)(=O)c4ccc(C)cc4)c13)C(=O)N(Cc1ccccc1OC)C2	x	x	x	x	7	5	x	x
CCOc1cc(/C=C/C(=O)OCC(=O)N(CC)C2CCS(=O)(=O)C2)cc(Cl)c1OC (stereo not drawn)	x	x	x	x	4	1	x	x
COc1ccc(-c2cc(C(F)(F)F)n3nc(C(=O)N(C)Cc4ccccc4)cc3n2)cc1OC	118	-8	-16	18*	6	-7	x	x
Nn1c(SCC(=O)Nc2ccc(F)cc2F)nnc1C1CCCCC1	115	-2	-5	7	6	5	85	101
O=C(CNC(=O)C1CC1)Nc1ccc(F)c(F)c1F	85	10	14	-2	-8	5	x	x
CCOC(=O)C1CCN(S(=O)(=O)c2ccc3c(c2)N(C(C)=O)CC(C)S3)CC1 (stereo not drawn)	117	-1	0	-4	6	-5	x	x
N#Cc1c(F)cccc1NCc1cccnc1	56*	-4	-2	-3	3	1	97	94
CC(=O)Cc1nsc(NC(=O)c2ccc(-c3ccc(Cl)cc3Cl)o2)n1	137	1	0	2	14	0	x	x
CCN1CCc2nc(N)sc2C1	65*	-12	-25	0	8	11	112	109
COC(=O)[C@]12C[C@H](CC(=O)NCCC(C)C)C(=O)N(Cc3ccc4c(c3)OCO4)C1=C[C@H](C(C)(C)C)O[C@@H]2C	x	x	x	x	-1	-13	x	x
Cc1[nH]c(C)c(S(=O)(=O)NCCc2ccc(S(N)(=O)=O)cc2)c1C(=O)N1CCCC1	75	2	-8	-1	0	-8	x	x
COCC(=O)N1CCC(Oc2ccc(C(=O)N(C)CCCC3CCCC3)cc2)CC1	89	3	3	16*	-1	-13	x	x
COC(=O)Cc1nnn2c1[C@@H](C)[C@@H](c1ccccc1Br)O[C@@H](C)C2	x	x	x	x	11	-3	x	x
O=C(O)CN(c1ccccc1F)S(=O)(=O)c1ccccc1	95	-1	10	3	-7	-16	94	94
Nc1nc(SCc2ccccc2)n[nH]1	115	-8	4	-2	3	-1	x	x
CCCc1cc(=O)n2[nH]c(-c3ccc(Cl)cc3)cc2n1	100	8	-8	-4	7	0	108	124
Brc1ccc(CN2CCCc3nc(-c4ccccc4)ccc32)cc1	x	x	x	x	-2	2	x	x
Cc1cc(NS(=O)(=O)c2ccccc2)c(C)c(Cl)c1O	124	8	1	1	7	7	114	113
